Bioassay records (PubChem)
Most compounds without a hit are left out; they make up all but 2.2% or so of the library.
C8 TRAIL sens: caspase-8 TRAIL sensitization; NB7+C8 cells + TRAIL, ATPlite viability luminescence; inhibition (viability loss, TRAIL sensitization), % at 10 µM; hit rate 1% among 360,000;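 active = compounds causing at least 50% loss of cell viability in the single-dose screen, relative to plate controls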
FLuc act counter: firefly luciferase counter-screen for stimulation assays; P08659; ATPlite luciferase biochemical, luminescence, 10 min; 0 = ATP-free wells, 1 = DMSO control; activation factor at 10 µM; 200,000 tested, under 10 active; AID 1027;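 active = luciferase activation factor, scaled between plate controls, of at least 2 with compound at 10 µM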
Target sequence (P08659 whole entry, looked up): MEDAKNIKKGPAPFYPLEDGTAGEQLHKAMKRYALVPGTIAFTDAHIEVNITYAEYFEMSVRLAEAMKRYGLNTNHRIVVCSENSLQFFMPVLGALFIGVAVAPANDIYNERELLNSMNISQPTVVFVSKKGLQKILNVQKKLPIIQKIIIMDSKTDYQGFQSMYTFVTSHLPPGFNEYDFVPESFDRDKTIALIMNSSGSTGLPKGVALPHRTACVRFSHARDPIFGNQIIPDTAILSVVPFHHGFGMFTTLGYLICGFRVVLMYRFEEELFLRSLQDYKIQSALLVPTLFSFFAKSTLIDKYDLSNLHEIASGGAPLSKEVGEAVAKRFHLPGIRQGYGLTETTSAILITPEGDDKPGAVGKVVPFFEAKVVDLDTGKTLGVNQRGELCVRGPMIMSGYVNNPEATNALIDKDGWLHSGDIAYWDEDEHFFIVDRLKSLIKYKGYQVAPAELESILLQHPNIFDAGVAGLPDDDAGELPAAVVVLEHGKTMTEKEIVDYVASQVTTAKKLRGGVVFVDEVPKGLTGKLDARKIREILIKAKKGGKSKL
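Material: Luciferase/luciferin reagent mix; Doses: test compounds dosed from 2 mM stocks in 100% DMSO; Schedule: 10 min incubation after luciferase reagent addition, room temperature; Measured by: luminescence from luciferase reaction; Read-out: luminescence gain marking luciferase activators.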
STAT3 inh: reduces IL-6 driven STAT3 reporter signal; U3A cells, IL-6 STAT3-luciferase reporter, luminescence; host cell line lacks STAT1; inhibition, % at 5.5 µM; hit rate 0.89% among 190,000;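 active = inhibition above the mean inhibition across all screened compounds plus 3 SD, cut at about 44% in these data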
FLuc inhib CS: Photinus pyralis luciferase inhibition counter-screen; ATPLite firefly luciferase biochemical luminescence, 10 min; P08659; inhibition, % at 10 µM; hit rate 1.5% among 200,000;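 active = inhibition above about 50% when tested at 10 µM, limit read from the data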
PPC-1+TRAIL kill: kills PPC-1 cancer cells in the presence of TRAIL; PPC-1 cells + TRAIL, ATPLite viability luminescence; cell killing (% activity), % at 4 µM or 5 µM; hit rate 0.41% among 220,000; AID 1443;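 active = cell killing above 50% in the first pass at 4 µM, then a duplicate retest at 5 µM averaging 50% or more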
HSP90 inh: blocks HSP90-mediated luciferase refolding in reticulocyte lysate; inhibition, % at 5.6 µM; hit rate 0.91% among 290,000; AID 1789; Rabbit reticulocyte lysate, luciferase refolding luminescence, 3 h;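 active = inhibition above the screen-wide mean plus 3 SD, computed separately per campaign, cut at about 16% in these data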;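 note: inhibitors lower the luminescence because luciferase stays unfolded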
HSP90 inh confirm: confirmation of HSP90 inhibitors; inhibition, % at 5.9 µM; shares compounds with HSP90 inh; hit rate 64% among 2,300; rabbit reticulocyte lysate, luciferase refolding luminescence, 3 h; in the data active = inhibition above about 18%
luciferase ctr: counter-screen for HSP90 inhibitors: inhibitors of firefly luciferase; inhibition, % at 5.9 µM; shares compounds with HSP90 inh; hit rate 48% among 2,300; purified native firefly luciferase, luminescence; AID 1847;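 active = inhibition above the mean inhibition of all tested sample wells plus 3 SD, cut at about 10% in these data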
Hits are given with their value; n = inactive; x = no result shown.

SMILES	C8 TRAIL sens	FLuc act counter	STAT3 inh	FLuc inhib CS	PPC-1+TRAIL kill	HSP90 inh	HSP90 inh confirm	luciferase ctr
COC(=O)CC1=C(C)C(=O)CC2C(C)(C)CCCC12C (stereo unspecified)	n	n	n	n	n	18.6	n	n
CC1Oc2ccccc2C=C1/C=N/Nc1ccc(C(=O)O)cc1 (stereo unspecified)	n	x	x	x	n	33.6	41.3	24.8
COc1ccc(-c2nc(-c3ccccn3)ncc2S(C)(=O)=O)cc1	n	n	n	n	n	n	x	x
O=C1NC(Cc2ccc(O)cc2)c2nc3cc(Cl)ccc3c(=O)n2-c2cc(Cl)ccc21 (stereo unspecified)	n	x	x	x	x	x	x	x
CC1CC(=O)Nc2ccccc2N1C(=O)Nc1ccc(F)cc1F (stereo unspecified)	n	x	x	x	n	n	x	x
COc1cccc(C(=O)O/N=C(\N)c2ccccn2)c1	79.2	x	x	x	x	66.8	85.2	90.7
O=C(C1CCCO1)N1CCN(C(=S)Nc2ccccc2Cl)CC1 (stereo unspecified)	n	n	n	n	n	n	x	x
COC(=O)c1ccc(N=NNc2ccccc2)cc1	n	n	n	n	n	28.4	46.8	n
CCc1sc(C(=O)Nc2cc(S(=O)(=O)N3CCOCC3)ccc2OC)cc1C	n	x	x	x	x	x	x	x
COC(=O)c1ccc(N=NNc2cccc(Br)c2)cc1	n	n	n	n	n	n	x	x
O=C(O)c1ccc(N/N=C/c2ccc(-c3ccc(Cl)cc3Cl)o2)cc1	n	x	x	x	n	56	n	n
CCCC(=O)NC(c1ccccc1)c1ccc2cccnc2c1O (stereo unspecified)	n	x	x	x	x	20.5	18.4	n
COC(=O)c1c(N)sc(C(=O)NCCc2ccccc2)c1C	75	x	x	x	x	87	87	82
COc1cccc(/C=C/C(=O)OCC(=O)NCc2ccco2)c1	n	n	n	n	n	n	x	x
CCc1nc2ccc(C(=O)N3CCCC(C(N)=O)C3)cn2c1N(C)Cc1ccc(OC)cc1 (stereo unspecified)	n	x	x	x	x	x	x	x
CC(c1ccco1)N(C(=O)COc1ccc(Cl)cc1)c1ccccn1 (stereo unspecified)	n	n	n	n	n	20	n	n
C/C(=N\NC(=O)COc1ccc(C(C)(C)C)cc1)c1ccccc1	n	n	n	n	n	n	x	x
COCOCCn1cc(CN2CCS(=O)(=O)N(Cc3ccc(-c4ccc(OC)nc4)cc3)C(C(C)C)C2=O)nn1 (stereo unspecified)	n	x	x	x	x	x	x	x
CCOc1ccc(OCc2ccc(C(=O)O)o2)cc1	n	n	n	n	n	90	92	60
Cc1c(/C(O)=C2/C(=O)C(=O)N(Cc3cccnc3)C2c2ccccn2)cnn1-c1ccccc1 (stereo unspecified)	n	n	64	n	n	75	24	30
CCOC(=O)[C@H](CCc1ccccc1)N[C@@H](C)C(=O)N1[C@H](C(=O)O)C[C@@H]2CCC[C@@H]21	n	x	x	x	x	x	x	x
COc1ccccc1/C=N\N=C(\N)c1ccccn1	n	n	n	n	n	25.1	n	n
COC(=O)c1ccc(C(=O)NC2CCCc3c2cnn3-c2cc(F)cc(F)c2)nc1 (stereo unspecified)	n	x	x	x	x	n	x	x
COc1cc(OC)cc(C2C(C#N)=C(N)Oc3n[nH]c(-c4cccnc4)c32)c1 (stereo unspecified)	n	n	n	n	n	18	n	n
Oc1ccc2ccccc2c1/C=N/Nc1nnc(-c2ncc[nH]2)c2ccccc12	n	n	n	n	n	n	x	x
SMILES	C8 TRAIL sens	FLuc act counter	STAT3 inh	FLuc inhib CS	PPC-1+TRAIL kill	HSP90 inh	HSP90 inh confirm	luciferase ctr
Cc1ccc(S(=O)(=O)/N=C2\C=C(Nc3cccc(C(=O)O)c3)C(=O)c3ccccc32)c(C)c1	n	x	x	x	x	92	90	n
O=C(CCc1nc2ccccc2c(=O)[nH]1)Nc1cc(Cl)ccc1N1CCCC1	n	x	x	x	x	x	x	x
Cc1onc(-c2ccccc2Cl)c1C(=O)N1CCN(C(=O)c2ccco2)CC1	n	n	n	n	n	26.9	n	n
COC(=O)C[C@H]1CC[C@H](NC(=O)c2ccc(F)cc2)[C@@H](CO)O1	n	x	x	x	x	x	x	x
Cc1[nH]n(-c2ccccc2)c(=O)c1N=Nc1ccc(F)cc1	n	x	x	x	x	n	x	x
C=CCc1cccc(C=Nc2cc(Br)ccc2O)c1O	n	n	n	n	n	44	80	n
[O-]/[N+](=C\c1ccco1)c1ccc(Cl)cc1	n	x	x	x	x	42	82	n
O=C(Cc1ccccc1)NCC(=O)N1CCN(c2ccc(F)cc2)CC1	n	x	x	x	x	x	x	x
COc1cc(C2C(C#N)=C(N)Oc3n[nH]c(-c4cccs4)c32)cc(OC)c1O (stereo unspecified)	n	n	n	n	n	24	n	n
O=C(NCCc1ccccc1)c1ccc(NC(=O)C2CCC2)cc1	n	x	x	x	x	x	x	x
Cc1nc(NC(=O)c2ccccc2)sc1-c1csc(NCCc2ccccc2)n1	n	n	n	n	n	42	19	n
CCC(CC)C1C(C#N)=C(N)Oc2n[nH]c(-c3ccccc3)c21 (stereo unspecified)	n	n	n	n	n	18	n	n
OC[C@@H]1CN(Cc2ccc(Cl)cc2)C[C@H](n2cnc3c(N4CCN(c5ccccc5)CC4)ncnc32)O1	n	x	x	x	x	x	x	x
COc1ccc(C(=O)n2c(C)c(CCO)c(=O)n2C)cc1	n	n	n	n	n	n	x	x
O=C(O)c1ccc(N/N=C/c2cn(Cc3ccc(F)cc3)c3ccccc23)cc1	n	x	x	x	n	40	39	25
COc1ccc(NC(=O)N2CCc3ccccc32)cc1	56	n	n	85	n	19	37	23
Cc1ccc(S(=O)(=O)/N=C2/C=C(Sc3ncn[nH]3)C(=O)c3ccccc32)cc1	n	n	n	n	n	89	38	45
CC(=O)C1=C(O)C(=O)N(c2ccc(Br)cc2)C1c1ccc(Br)cc1 (stereo unspecified)	n	x	x	x	x	n	x	x
Cc1cc(C(=O)O)cc(S(=O)(=O)Nc2ccccc2C(=O)NC(C)c2ccccc2)c1C (stereo unspecified)	n	x	x	x	x	n	x	x
Cc1ccc(C2=NNC(c3ccc(Cl)cc3)=Nc3ccccc32)o1	n	n	n	n	n	n	x	x
Cc1ccc(S(=O)(=O)N2CCC(C(=O)OCC(=O)NC(C)c3ccc(F)cc3)CC2)cc1C (stereo unspecified)	n	x	x	x	x	x	x	x
COc1ccc(C#Cc2ccc3c(=O)c4ccccc4n(C)c3c2)cc1	x	x	x	x	x	n	x	x
Cc1cc(C(=O)O)ccc1-n1c(C)cc(/C=C(/C#N)C(=O)Nc2ccccc2)c1C	n	n	n	n	n	n	x	x
CCOC(=O)[C@]12CCCC=C1N(Cc1ccco1)C(=O)[C@H](CC(=O)NCCCN1CCCC1=O)C2	n	x	x	x	x	x	x	x
O=C1C(Nc2ccccc2)=C/C(=N/S(=O)(=O)c2cccs2)c2ccccc21	97	n	n	n	n	37	94	n
SMILES	C8 TRAIL sens	FLuc act counter	STAT3 inh	FLuc inhib CS	PPC-1+TRAIL kill	HSP90 inh	HSP90 inh confirm	luciferase ctr
COc1ccc(CNc2nc3ccccc3n2Cc2ccc(Cl)cc2)cc1OC	n	n	n	n	n	n	x	x
COc1cccc(/C=N/NC(=O)N/N=C/c2cccc(OC)c2O)c1O	n	x	x	x	x	n	x	x
Cc1[nH]c2ccccc2c1C(C#N)(C#N)C1C(=O)c2ccccc2C1=O	n	x	x	x	n	77	79	n
Cc1ccc(-c2nc(CS(=O)(=O)CC(=O)NCCN3CCCC3)c(C)o2)cc1	n	x	x	x	x	n	x	x
Cc1nonc1NC(=O)CSc1nnnn1-c1ccccc1	n	x	x	x	x	n	x	x
CC1CCN(c2c([N+](=O)[O-])nn(-c3ccc4c(c3)OCCO4)[n+]2[O-])CC1	n	n	n	n	n	17.2	n	n
O=C(NCCc1cccc(Cl)c1)c1ccc2c(c1)OCO2	57	x	x	x	x	20	40	29
